Sampled rows, rich in hits. Any-hit rate of the full collection: about 1.7%.
UBC13 inh – inhibitors of human UBC13 polyubiquitin chain formation. AID 485273. P61088. inhibition, % at 20 µM. 0.47% of 330,000 active. TR-FRET; in the data active means inhibition above about 45%, passing the limit was not always enough
Target sequence (P61088 whole entry, looked up): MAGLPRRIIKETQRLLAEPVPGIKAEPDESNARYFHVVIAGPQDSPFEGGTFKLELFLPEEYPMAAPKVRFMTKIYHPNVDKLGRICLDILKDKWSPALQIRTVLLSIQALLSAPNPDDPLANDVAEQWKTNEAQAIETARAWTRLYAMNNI
ZTA DNA inh – ZTA (EBV) inhibition in EBNA-1 counter-screen; P03206; ZTA-DNA binding, fluorescence polarization; inhibition, % at 11 µM; 0.15% of 320,000 active; AID 2234; in the data active means inhibition above about 33%
Target sequence (P03206 whole entry, looked up): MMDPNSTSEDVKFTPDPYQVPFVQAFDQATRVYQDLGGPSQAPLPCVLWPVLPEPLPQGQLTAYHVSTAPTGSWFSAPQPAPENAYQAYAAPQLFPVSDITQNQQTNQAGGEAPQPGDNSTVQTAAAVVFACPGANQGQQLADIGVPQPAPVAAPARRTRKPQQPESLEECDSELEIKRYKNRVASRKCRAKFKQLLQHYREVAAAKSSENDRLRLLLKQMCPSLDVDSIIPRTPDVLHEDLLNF
EBNA-1 inh – blocks EBNA-1 binding to DNA | AID 1950 | inhibition, % at 14.8 µM | 0.34% of 300,000 active | EBNA-1 DNA binding, fluorescence polarization; in the data active means inhibition above about 28%
PREPL inhibitor – human PREPL enzyme inhibition; Q4J6C6; recombinant PREPL, fluorescence polarization activity-based probe; inhibition, % at 5.96 µM; 0.68% of 320,000 active; AID 2751; in the data active means inhibition above about 43%;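 further: 0% = enzyme with DMSO and 100% = wells lacking enzyme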
Apaf1 inhib – human Apaf-1 inhibition; O14727; inhibition, % at 20 µM; 0.71% of 330,000 active; reconstituted apoptosome caspase-3 activity, DEVD-Rh110 fluorescence; active means inhibition of at least 40% at 20 µM;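 further: plate controls were DMSO wells for no effect and DEVD-CHO caspase inhibitor wells for full effect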
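System – cell-free apoptosome with Apaf-1, procaspase-3 and caspase-9 · Buffer or medium – pH 7.5 Hepes buffer with CHAPS, BSA, DTT · Also added – cytochrome c with DEVD-Rh110 · Times – 30 min compound preincubation, 50 min activation, room temperature · Technique – Rh110 fluorescence intensity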
Apaf-1 inh conf – confirmation of Apaf-1 inhibitors | shares compounds with Apaf1 inhib | reconstituted apoptosome, caspase-3 DEVD-Rh110 fluorescence | inhibition, % at 20 µM | 25% of 1,800 active;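 active means mean inhibition of at least 40% at 20 µM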;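 further: plate controls were DMSO wells for no effect and DEVD-CHO caspase inhibitor control wells for full effect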
Rh110 interf inh – counter-screen for Apaf-1 inhibitors: fluorescence interference; Rh110 fluorescence interference, quenched caspase reaction; activation (fluorescence interference), % at 20 µM; shares compounds with Apaf1 inhib; 1,800 tested, under 10 active;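 active means signal rise of 40% or more at 20 µM, treated as a fluorescence artifact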
Fluor interf inh – Apaf-1 inhibitor counter-screen fluorescence artifact; shares compounds with Apaf1 inhib; fluorescence interference counterscreen, Apaf-1 assay format; IC50, µM; 460 tested, under 10 active; AID 588538; call rule not given here
Starred values were filed as active, the others as inactive; . = not tested or not shown.

SMILES | UBC13 inh | ZTA DNA inh | EBNA-1 inh | PREPL inhibitor | Apaf1 inhib | Apaf-1 inh conf | Rh110 interf inh | Fluor interf inh
COc1ccc(C(=O)/C=C/C(=O)N(Cc2ccccc2)C(C(=O)NC2CCCCC2)c2ccncc2)c(O)c1 (stereo not given) | -6.1 | 3.5 | -13.6 | 7.2 | 21.2 | . | . | .
Cc1ccc(C(=O)N2CCCC(C(F)(F)F)C2)cc1S(=O)(=O)N1CCCCC1 (stereo not given) | 0.6 | -13.3 | 0.9 | 6.9 | 13.1 | . | . | .
Oc1cccc2c(NC(=S)Nc3ccc(SC(F)F)cc3)cccc12 | -3.6 | -3.3 | -3.4 | 12.4 | 53.2* | 12.4 | 0.5 | .
CC(=O)Nc1ccc(NC2=C(Cl)C(=O)c3ccccc3C2=O)cc1 | -68.3 | . | . | . | 38.1 | . | . | .
Cc1ccc(NCc2ccc([N+](=O)[O-])s2)cc1 | -0.8 | -5.2 | -3.9 | 11.6 | -3.7 | . | . | .
CCOC(=O)C1CCN(C2=C(NS(=O)(=O)c3ccc(Br)cc3)C(=O)c3ccccc3C2=O)CC1 | -86.6 | -15.8 | -1.0 | 15.2 | 68.0* | 33.1 | -2.0 | .
Cc1ccc(N(CC(=O)N/N=C/c2ccc(OC3CSC3)cc2)S(=O)(=O)c2ccccc2)c(C)c1 | -17.6 | 3.0 | -3.4 | -10.7 | 62.7* | 18.2 | 0.4 | .
O=C(CCc1ccccc1)N1CCN(c2ccccn2)CC1 | -1.2 | -8.0 | 2.3 | -7.0 | -7.7 | . | . | .
Cn1c(=O)n(C)c2cc(/C=N/NC(=O)c3cc4cc(Br)ccc4o3)ccc21 | 13.4 | -5.0 | -1.5 | 13.2 | 43.0* | 10.5 | -0.9 | .
CCCCNC1=CC(=O)C(=O)c2ccccc21 | -133.0 | -3.4 | 1.9 | 4.1 | 95.5* | 83.9* | 2.8 | >100
CCn1c(COc2ccccc2C)nnc1SCC(=O)Nc1ccc2c(c1)OCCO2 | 5.7 | . | . | . | -4.9 | . | . | .
O=C(CN1C(=O)S/C(=C\c2ccccc2)C1=O)NNC(=O)c1ccccc1O | -15.0 | -1.4 | -2.4 | 21.8 | 1.9 | . | . | .
Cc1ccc(S(=O)(=O)NC(=O)c2ccccc2F)cc1 | 7.5 | 3.4 | 4.0 | -1.4 | -0.9 | . | . | .
O=C1C(NS(=O)(=O)c2ccc(Cl)cc2)=C(N2CCCCC2)C(=O)c2ccccc21 | -57.6 | 1.1 | -2.4 | 17.6 | 71.8* | 41.5* | 6.6 | >100
COc1ccc(C(=O)c2c3ccc(C(F)(F)F)cc3[n+]([O-])n2CCCC(N)=O)cc1 | -15.2 | -3.5 | -10.3 | 11.5 | 11.5 | . | . | .
CCC(C)N1CCC(Oc2ccc(C(=O)NCc3ccccn3)cc2)CC1 (stereo not given) | -7.6 | -18.5 | 2.4 | -11.3 | 1.6 | . | . | .
CN(C)c1cccc2cccc(N(C)C)c12 | -16.8 | 5.3 | 9.4 | -0.5 | 89.4* | 19.4 | -2.9 | .
CCc1ccc(NC(=S)Nc2cccc3cnccc23)cc1 | -22.9 | 1.7 | 8.9 | 9.3 | 88.6* | 43.4* | 21.1 | >100
COc1ccc(C2=C(Nc3ccc(C)cc3)c3ccccc3C2=O)cc1 | -28.8 | -4.8 | -5.9 | 9.7 | 4.8 | . | . | .
Nn1cnc2c(c1=O)C1(CCCCC1)Cc1ccccc1-2 | -0.8 | 11.6 | -4.7 | -12.4 | 22.9 | . | . | .
CN(C)/N=C/c1c(O)ccc2ccccc12 | 0.9 | -8.7 | -9.0 | 13.6 | -6.7 | . | . | .
CC(C)(C)c1ccc(S(=O)(=O)/N=C2\C=C(NS(=O)(=O)c3ccccc3)C(=O)c3ccccc32)cc1 | -81.2 | 11.7 | 8.1 | 6.9 | 46.0* | 52.6* | 4.1 | >100
Cc1cccc(-n2c(N)c(C(=O)NCCN3CCOCC3)c3nc4ccccc4nc32)c1 | -6.8 | 2.1 | -2.9 | 18.1 | 50.6* | 12.4 | 3.0 | .
CCC(CC)C(=O)NCc1ccccc1Cl | 4.4 | -10.6 | 1.7 | -4.8 | -6.8 | . | . | .
O=C(COc1ccccc1)N1CCN=C1SCc1ccccc1 | -2.2 | 1.5 | 1.0 | -6.9 | -7.2 | . | . | .
SMILES | UBC13 inh | ZTA DNA inh | EBNA-1 inh | PREPL inhibitor | Apaf1 inhib | Apaf-1 inh conf | Rh110 interf inh | Fluor interf inh
CN(C)C=Nc1c(Br)cc(Br)c2nonc12 | -74.9 | 3.7 | 10.1 | -4.7 | 42.9* | 38.9 | 1.6 | .
Cc1ccc(C(=O)NCc2ccc3c(c2)OCO3)cc1 | 6.0 | 0.6 | 3.3 | -1.7 | 5.2 | . | . | .
CCOC(=O)c1ccc(N2CSC3=C(C#N)C(c4cccs4)CC(=O)N3C2)cc1 (stereo not given) | 0.4 | 17.6 | -11.0 | -2.1 | 54.7* | 17.7 | 2.2 | .
Oc1ccc(NCc2cccc(OCc3ccccc3)c2)cc1 | -20.6 | -4.8 | -21.2 | 27.6 | 91.1* | 29.3 | 4.0 | .
CCC(COC(=O)c1ccccc1)Oc1cc(NCc2ccccc2)c2ncn(C(C)C)c2c1 (stereo not given) | 11.1 | . | . | 37.5 | 69.0* | 26.2 | 9.5 | .
CCCC[n+]1ccn(C2=C([O-])c3ccccc3C(=O)/C2=N\S(=O)(=O)c2ccc(Br)cc2)c1 | -58.9 | 19.7 | 2.4 | 29.2 | 58.8* | 67.8* | 0.4 | >100
Fc1ccc(C2=Nc3cccc4cccc(c34)N2)cc1 | -49.5 | -4.1 | 0.1 | 10.2 | 9.2 | . | . | .
Cc1ncoc1C(=O)N1CCCC(C(=O)c2cccc3ccccc23)C1 (stereo not given) | 5.5 | -17.0 | -3.5 | -1.7 | -3.9 | . | . | .
CCN(CC)C(=O)[C@H]1CC(CC(=O)NCCCN(C)C)C(=O)N2CCc3c([nH]c4ccccc34)[C@]12C (stereo not given in full) | 12.4 | . | . | 13.8 | 43.9* | 9.7 | -0.5 | .
O=C(CCc1nc(-c2ccc(Cl)cc2)no1)NCC1CCCO1 (stereo not given) | 0.0 | -9.1 | -8.1 | -0.7 | -5.9 | . | . | .
COc1ccc(NC(=O)CN(C)C(=O)C2CSC3(C)CCC(=O)N23)cc1 (stereo not given) | 26.4 | -4.8 | . | 2.9 | 42.7* | 33.7 | 16.2 | .
O=C1C(=O)c2ccccc2C([O-])=C1[n+]1ccccc1 | -12.2 | -15.0 | 0.1 | -2.4 | 32.4 | . | . | .
COc1cc(CCc2ccccc2)c(C(=O)O)c(O)c1C/C=C(/C)CCC=C(C)C | . | . | . | . | 43.3* | 36.8 | 18.0 | .
COC(=O)/C(=C/Nc1ccc(O)cc1)[N+](=O)[O-] | -1.0 | 8.5 | 4.8 | 31.1 | 91.2* | 15.8 | 11.7 | .
CCN(CC)C(=O)[C@H]1C[C@H](CC(=O)NCc2cccc(C(F)(F)F)c2)C(=O)N2CCc3c([nH]c4ccc(Cl)cc34)[C@]12C | . | . | . | . | 46.4* | 29.4 | 17.4 | .
CCc1ccc(Nc2nnc(SCn3nnc4ccccc4c3=O)s2)cc1 | -0.7 | 2.9 | -15.3 | 5.4 | 20.8 | . | . | .
CCCCCCOC(=O)C(C#N)c1nc2ccccc2nc1N1CCN(CC)CC1 (stereo not given) | 14.8 | 2.8 | -8.8 | 17.4 | 41.7* | 28.1 | 9.5 | .
Cc1ccc(NC2=C(NCCO)C(=O)c3ccccc3C2=O)cc1 | -64.6 | -2.0 | -9.0 | 10.8 | 78.1* | 61.2* | 0.4 | >100
